Laboratory results from ChEMBL document CHEMBL1136011, “Nitric oxide releasing morpholine derivatives as hypolipidemic and antioxidant agents” (J Med Chem, 2002).

Key:
Rattus norvegicus [1] = assay: Hypolipidemic activity as percentage decrease in plasma levels of the cholesterol at 56 uM/kg administered intraperitoneally in rats; type: functional
In short: (§1)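 Hyperlipidemia induced in rats by Triton WR 1339 (200 mg/kg ip, aqueous solution). 1 h later, test agent 56 μmol/kg in saline given ip; controls receive saline alone. Blood is drawn from the aorta 24 h after Triton, and plasma total cholesterol, LDL-cholesterol and triglyceride are determined. Groups of four to six rats; Student's t-test.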

Rattus norvegicus [2] = assay: Hypolipidemic activity as percentage decrease in plasma levels of the triglyceride at 56 uM/kg administered intraperitoneally in rats; type: functional; in short: as §1
Rattus norvegicus [3] = assay: Hypolipidemic activity as percentage decrease in plasma levels of the LDL-cholesterol at 56 uM/kg administered intraperitoneally in rats; type: functional; in short: as §1
[4] = In vitro percentage release of nitric oxide.
In short: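 Nitric oxide release measured spectrophotometrically at 540 nm with a commercial kit. Determinations at least in duplicate.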

Rattus norvegicus [5] = assay: Hypolipidemic activity as percentage decrease in plasma levels of the LDL-cholesterol at 168 administered perorally in rats; type: functional
In short: (§2)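 Test agent 168 μmol/kg given orally to rats 3 h before Triton WR 1339 (200 mg/kg ip, aqueous solution). Blood is drawn from the aorta 24 h after Triton, and plasma total cholesterol, LDL-cholesterol and triglyceride are determined. Groups of four to six rats; Student's t-test.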

Rattus norvegicus [6] = assay: Hypolipidemic activity as percentage decrease in plasma levels of the cholesterol at 168 administered perorally in rats; type: functional; in short: as §2
Rattus norvegicus [7] = assay: Hypolipidemic activity as percentage decrease in plasma levels of the triglyceride at 168 administered perorally in rats; type: functional; in short: as §2

% release of nitric oxide [4]	SMILES	Decrease (Rattus norvegicus [1])	Decrease (Rattus norvegicus [2])	Decrease (Rattus norvegicus [3])	Decrease (Rattus norvegicus [5])	Decrease (Rattus norvegicus [6])	Decrease (Rattus norvegicus [7])
1%	CN1CC(OCCCO[N+](=O)[O-])(c2ccc(-c3ccccc3)cc2)OC2CCCCC21 (stereo not drawn)	23%	38%	1%			
17.3%	CN1CCOC(OCCCO[N+](=O)[O-])(c2ccc(-c3ccccc3)cc2)C1 (stereo not drawn)	63%	85%	47%	36%	40%	54%
4.6%	O=[N+]([O-])OCCCOC1(c2ccc(-c3ccccc3)cc2)CN2CCCCC2CO1 (stereo not drawn)	20%	37%	25%			

The next lines start with the compound.

SMILES	% release of nitric oxide [4]	Decrease (Rattus norvegicus [1])	Decrease (Rattus norvegicus [2])	Decrease (Rattus norvegicus [3])	Decrease (Rattus norvegicus [5])	Decrease (Rattus norvegicus [6])	Decrease (Rattus norvegicus [7])
CC(C)(Sc1cc(C(C)(C)C)c(O)c(C(C)(C)C)c1)Sc1cc(C(C)(C)C)c(O)c(C(C)(C)C)c1 [PROBUCOL]		18%	11%	18%			
CN1CCOC(OCCCO[N+](=O)[O-])(c2ccccc2)C1 (stereo not drawn)	27.2 µM µM-1	20%	45%	43%			
CC(=O)N[C@@H](C(=O)O)C(C)(C)SN=O	56.7%						
